# Assays:
# [1] = tested on: L1210; test: Inhibition of synthesis of [methyl-14C] thymidine into DNA, in L1210 cells.; type: functional, cell-based, Mus musculus
# Method in brief: (§1)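 Actively growing L1210 cells in vitro. Incorporation of [5-3H]uridine into RNA, or [methyl-14C]thymidine into DNA, compared with untreated cells. IC50 is micromolar drug concentration giving 50% reduction in incorporation rate.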
# [2] = tested on: B16; test: In vitro 50% Growth inhibition of sensitive B16 cells.; type: functional, Mus musculus; conditions: read-out: ID50 (the source's name)
# Method in brief: (§2)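 Actively growing tumor cells in vitro (actinomycin-resistant P388/ADR leukemia; sensitive B16 melanoma); ID50 is concentration (nM) needed for 50% growth inhibition.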
# [3] = tested on: L1210; test: 50% Inhibition of growth of L1210 cells in culture.; type: functional, Mus musculus; conditions: read-out: ID50 (the source's name)
# Method in brief: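 L1210 leukemia cells growing actively in culture; ID50 is drug concentration (nM) giving 50% inhibition of growth relative to untreated L1210 cells.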
# [4] = tested on: L1210; test: Optimal dose per injection, administered ip on days 1, 5, and 9, ip inoculation with 10E5 L1210 cells per CDF1 mouse on day 0.; type: functional
# Method in brief: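 CDF1 mice inoculated ip with 10^5 L1210 cells on day 0; drugs given ip on days 1, 5 and 9. Optimal dose in mg/kg per injection. %ILS is increase in median life span of treated dying mice over untreated tumor-bearing mice; survivors counted beyond 60 days, 9 per group.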
# [5] = species: Mus musculus; test: Antitumor activity measured as % increase in life span, against C26 colon carcinoma.; type: functional
# Method in brief: (§3)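 C26 primary colon carcinoma cells (trypan blue excluding, 2.5 × 10^5 cells/mouse) implanted in CDF1 mice on day 0. Drug given ip on days 1, 5 and 9 in 0.1 mL 5% v/v Me2SO-saline at optimal dose. Read-out is median survival time; %ILS is drug-treated over control, excluding survivors. Sixty-day survivors are counted.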
# [6] = species: Mus musculus; test: percent increase in median life time (%ILS) measured in mice bearing leukemia L!210; type: functional
# Method in brief: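 CDF1 mice inoculated ip with 10^5 L1210 cells on day 0. Drug given ip on days 1, 5 and 9 at the optimal dose in mg/kg per injection. %ILS is the increase in median life span of treated dying animals versus untreated tumor-bearing mice. Over-60-day survivors are counted; 9 mice per group.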
# [7] = tested on: Mus musculus; test: Antitumor activity measured as % increase in life span, for ip administration of compound and ip inoculation of B16 melanoma.; type: functional
# Method in brief: (§4)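 B16 brei (tumor weight/Hank's balanced salt solution 1:5, 0.2 mL) implanted sc or ip into groups of nine BDF1 mice on day 0. Drug given iv on day 1 (sc tumor) or ip on days 1, 5 and 9 (ip tumor), in 0.1 mL 5% v/v Me2SO-saline. Read-out is median survival time and %ILS versus untreated controls, excluding sixty-day survivors.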
# [8] = species: Mus musculus; test: Antitumor activity measured as optimal dose, against C26 colon carcinoma.; type: functional
# Method in brief: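 Primary colon C26 carcinoma cells (trypan blue excluding, 2.5 × 10^5 cells/mouse) implanted in CDF1 mice on day 0. Drug given ip on days 1, 5 and 9 in 0.1 mL 5% v/v Me2SO-saline. Optimal dose in […]; %ILS and 60-day survivors scored.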
# [9] = tested on: Mus musculus; test: Antitumor activity measured as median survival time, for ip administration and ip inoculation of B16 melanoma.; type: functional; method in brief: as §4
# [10] = species: Mus musculus; test: Antitumor activity measured as median survival time, against C26 colon carcinoma.; type: functional; method in brief: as §3
# [11] = tested on: P388/ADR; test: Antitumor activity measured as Median survival time in days against P388/ADR, in ip implanted CDF1 mice, treated ip, qd 1-9; type: functional, Mus musculus
# Method in brief: (§5)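 P388/ADR leukemia, a P388/S subline made resistant to intercalators, implanted ip in CDF1 mice. Drug given ip daily on days 1-9 at optimal dose. Read-out is median survival time of tumor-bearing mice and %ILS of treated dying animals versus controls. Survivors beyond 60 days are counted; 10 mice per group.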
# [12] = tested on: P388/ADR; test: Antitumor activity against P388/ADR, in ip implanted CDF1 mice, treated ip, qd 1-9 measured as optimal dose; type: functional, Mus musculus
# Method in brief: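 P388/ADR leukemia implanted ip in CDF1 mice; drugs given ip once daily on days 1-9. Optimal dose recorded alongside median survival time and % increase in median life span of treated dying mice versus controls; survivors counted as >60-day survivors per group of 10.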
# [13] = tested on: P388/ADR; test: In vitro 50% Growth inhibition of actinomycin resistant P388/ADR cells; type: functional, Mus musculus; conditions: read-out: ID50 (the source's name); method in brief: as §2
# [14] = tested on: P388/ADR; test: Antitumor activity measured as %ILS against P388/ADR, in ip implanted CDF1 mice, treated ip, qd 1-9; type: functional, Mus musculus; method in brief: as §5
# [15] = species: Mus musculus; test: Antitumor activity measured as optimal dose, for B16 melanoma.
# [16] = tested on: Mus musculus; test: Antitumor activity measured as median survival time, for iv administration and sc inoculation of B16 melanoma.
# [17] = tested on: Mus musculus; test: Antitumor activity measured as % increase in life span, for iv administration of compound and sc inoculation of B16 melanoma.
# [18] = Molar ratio of DNA to total amount of compound that is bound both intercalatively and covalently to calf thymus DNA helix; type: functional
# Method in brief: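 [3H]Drug and purified calf thymus DNA dialyzed at 37 °C in Tris HCl pH 7.4 (20 mM per footnote; 25 mM in methods). Equilibrated complex precipitated twice with ethanol to remove unbound drug. Molar DNA/drug ratio based on total bound drug, intercalative plus covalent.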
# [19] = ratio of DNA to compound bound entirely by covalent bonding to DNA base.; type: functional
# Method in brief: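 [3H]Drug and purified calf thymus DNA dialyzed at 37 °C in Tris HCl buffer; complex twice ethanol-precipitated to remove unbound drug. Molar DNA/drug ratio calculated from drug bound only covalently to DNA bases.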
# [20] = tested on: L1210; test: Inhibition of synthesis of [5-3H]-uridine into RNA in L1210 cells.; type: functional, cell-based, Mus musculus; conditions: l1210; method in brief: as §1
# [21] = species: Bos taurus; test: Thermal denaturation of calf thymus DNA measured as ΔTm; conditions: cattle, in vitro
# [22] = tested on: Mus musculus; test: Antitumor activity measured as median survival time, for iv administration and sc inoculation of B16 melanoma.; remark: listed apart in the source
# [23] = tested on: Mus musculus; test: Antitumor activity measured as % increase in life span, for iv administration of compound and sc inoculation of B16 melanoma.; remark: listed apart in the source
structure (smiles),measurement,setting,value
Cc1c2oc3c(C)c(OC[C@H]4CO4)cc(C(=O)N[C@@H]4C(=O)N[C@H](C(C)C)C(=O)N5CCC[C@H]5C(=O)N(C)CC(=O)N(C)[C@@H](C(C)C)C(=O)O[C@@H]4C)c3nc-2c(C(=O)N[C@@H]2C(=O)N[C@H](C(C)C)C(=O)N3CCC[C@H]3C(=O)N(C)CC(=O)N(C)[C@@H](C(C)C)C(=O)O[C@@H]2C)c(N)c1=O [listing 1 of 2 here],IC50,"[1]; Mus musculus, L1210",0.06 µM
Cc1c2oc3c(C)c(OC[C@H]4CO4)cc(C(=O)N[C@@H]4C(=O)N[C@H](C(C)C)C(=O)N5CCC[C@H]5C(=O)N(C)CC(=O)N(C)[C@@H](C(C)C)C(=O)O[C@@H]4C)c3nc-2c(C(=O)N[C@@H]2C(=O)N[C@H](C(C)C)C(=O)N3CCC[C@H]3C(=O)N(C)CC(=O)N(C)[C@@H](C(C)C)C(=O)O[C@@H]2C)c(N)c1=O [listing 2 of 2 here],IC50,"[2]; Mus musculus, B16",0.002 µM
same,IC50,"[3]; Mus musculus, L1210",0.0231 µM
same,Dose,[4],0.05 mg/kg
same,%ILS,[5],89%
same,ILS,[6],199%
same,ILS,[7],105%
same,Dose,[8],0.6 mg/kg
same,MST,[9],39 days
same,MST,[10],41.5 days
same,MST,[11],45 days
same,Dose,[12],0.3 mg/kg
same,IC50,"[13]; Mus musculus, P388/ADR",0.04 µM
same,ILS,[14],400%
same,Dose,[15],1 mg/kg
same,MST,[16],56 days
same,ILS,[17],70%
Cc1c2oc3c(C)c(OC[C@H]4CO4)cc(C(=O)N[C@@H]4C(=O)N[C@@H](C(C)C)C(=O)N5CCC[C@H]5C(=O)N(C)CC(=O)N(C)[C@@H](C(C)C)C(=O)O[C@H]4C)c3nc-2c(C(=O)N[C@@H]2C(=O)N[C@@H](C(C)C)C(=O)N3CCC[C@H]3C(=O)N(C)CC(=O)N(C)[C@@H](C(C)C)C(=O)O[C@H]2C)c(N)c1=O,Ratio,[18],30
same,Ratio,[19],500
Cc1c2oc3c(C)c(OCC4CO4)cc(C(=O)N[C@@H]4C(=O)N[C@H](C(C)C)C(=O)N5CCC[C@H]5C(=O)N(C)CC(=O)N(C)[C@@H](C(C)C)C(=O)O[C@@H]4C)c3nc-2c(C(=O)N[C@@H]2C(=O)N[C@H](C(C)C)C(=O)N3CCC[C@H]3C(=O)N(C)CC(=O)N(C)[C@@H](C(C)C)C(=O)O[C@@H]2C)c(N)c1=O (stereo in doubt) [listing 1 of 2 here],IC50,[20],0.05 µM
same,IC50,[1]; l1210,0.06 µM
same,ΔTm,[21],5
Cc1c2oc3c(C)c(OCC4CO4)cc(C(=O)N[C@@H]4C(=O)N[C@H](C(C)C)C(=O)N5CCC[C@H]5C(=O)N(C)CC(=O)N(C)[C@@H](C(C)C)C(=O)O[C@@H]4C)c3nc-2c(C(=O)N[C@@H]2C(=O)N[C@H](C(C)C)C(=O)N3CCC[C@H]3C(=O)N(C)CC(=O)N(C)[C@@H](C(C)C)C(=O)O[C@@H]2C)c(N)c1=O (stereo in doubt) [listing 2 of 2 here],IC50,[2],0.0035 µM
same,IC50,[3],0.0568 µM
same,ILS,[6],143%
same,ILS,[7],74%
same,Dose,[8],0.9 mg/kg
same,MST,[9],33 days
same,MST,[11],43 days
same,Dose,[12],0.8 mg/kg
same,IC50,[13],0.135 µM
same,ILS,[14],377%
same,MST,[22],53 days
same,ILS,[23],60%

# Source: ChEMBL document CHEMBL1124173, “Enantiomers of 7-(2,3-epoxypropoxy)actinomycin D as dual-action DNA-acting antitumor agents” (J Med Chem, 1988)
